Measured values: ChEMBL document CHEMBL1629663, “Postantibiotic effects of telavancin against 16 gram-positive organisms” (Antimicrob Agents Chemother, 2009)
In brackets after ≈: the same amount, converted by molar mass.

What was measured:
Type in all cases: functional
Enterococcus faecalis [1] = experiment: Antimicrobial activity against Enterococcus faecalis ATCC 29212 assessed as time required to induce post antibiotic sub-MIC effect at 0.3 times MIC […] by plate counting method
How it was run: (§1)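 Mueller-Hinton broth cultures of about 5 × 10^6 CFU/ml were pre-exposed to telavancin at 10× MIC for 1 h at 35°C, then diluted 1:1,000. Telavancin was re-added to final 0.2, 0.3 or 0.4× MIC, alongside a drug-free tube. Viable counts were taken before exposure, after dilution, then every 2 h until McFarland no. 1 turbidity. Duration comes from log10 CFU/ml-versus-time plots; two separate experiments with fresh inocula.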

Enterococcus faecium [2] = experiment: Antimicrobial activity against Enterococcus faecium HMC 588 assessed as post-antibiotic effect at 10 times MIC pre-exposed to Telavancin for 1 hr by plate counting method
How it was run: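 Organisms were suspended in Mueller-Hinton broth from overnight blood agar colonies at about 5 × 10^6 CFU/ml. Cultures were exposed to telavancin at 10× MIC for 1 h at 35°C in a shaking water bath, then diluted 1:1,000 to remove the drug, with an untreated growth control. Viable counts were taken before exposure, at 0 h, then every 2 h until McFarland no. 1 turbidity. PAE = T − C, the time to a 1 log10 rise. Two experiments.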

Enterococcus faecium [3] = experiment: Antimicrobial activity against Enterococcus faecium HMC 588 assessed as time required to induce sub-MIC effect at 0.4 times MIC exposed for 2 hrs by plate counting method
How it was run: (§2)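 Unexposed Mueller-Hinton broth cultures (about 5 × 10^6 CFU/ml, 35°C) were handled as in the PA-SME set but without the 10× MIC pre-exposure. They were diluted 1:1,000, then given telavancin at final 0.2, 0.3 or 0.4× MIC, with a drug-free control. Viable counts were taken every 2 h until McFarland no. 1 turbidity. Effect duration comes from log10 CFU/ml-time plots; two separate experiments with new inocula.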

Staphylococcus aureus [4] = experiment: Antimicrobial activity against heterogenous vancomycin-intermediate-, methicillin-resistant Staphylococcus aureus 873 assessed as time required to induce post antibiotic sub-MIC effect at 0.4 times MIC […] by plate counting method
How it was run: (§3)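 PAE was first induced with 10× MIC for 1 h at 35°C (inoculum about 5 × 10^6 CFU/ml, Mueller-Hinton broth) and ended by 1:1,000 dilution. Cultures were then split and given 0.2, 0.3 or 0.4× MIC, with one tube left without drug. Viable counts were taken before exposure, after dilution, then every 2 h until McFarland no. 1 turbidity. Two separate experiments, each with a new inoculum.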

Staphylococcus aureus [5] = experiment: Antimicrobial activity against vancomycin-intermediate-, methicillin-resistant Staphylococcus aureus 555 assessed as time required to induce sub-MIC effect at 0.3 times MIC […] by plate counting method
How it was run: (§4)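 SME, viable plate count method: no prior drug exposure. About 5 × 10^6 CFU/ml in Mueller-Hinton broth at 35°C received 0.2, 0.3 or 0.4× MIC, alongside a drug-free tube. Counts were taken at the start, then every 2 h until McFarland no. 1 turbidity, as log10 CFU/ml against time. Two separate experiments, each with a new inoculum.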

Staphylococcus aureus [6] = experiment: Antimicrobial activity against vancomycin-susceptible-, methicillin-resistant Staphylococcus aureus ATCC 33591 assessed as post-antibiotic effect at 10 times MIC pre-exposed to Telavancin for 1 hr by plate counting method
How it was run: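 Direct colony suspensions (~5 × 10^6 CFU/ml) were exposed to 10× MIC for 1 h at 35°C with shaking in Mueller-Hinton broth, then diluted 1:1,000 to remove drug. Viable plate counts were taken before exposure, at 0 h, then every 2 h until turbidity reached McFarland 1. PAE = T − C, the time for counts to rise 1 log10 versus the unexposed control. Two separate experiments were run.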

Enterococcus faecalis [7] = experiment: Antimicrobial activity against Enterococcus faecalis HMC 571 by microdilution method
Enterococcus faecalis [8] = experiment: Antimicrobial activity against Enterococcus faecalis ATCC 29212 assessed as time required to induce sub-MIC effect at 0.3 times MIC exposed for 2 hrs by plate counting method; how it was run: as §2
Streptococcus agalactiae [9] = experiment: Antimicrobial activity against Streptococcus agalactiae HMC 5 assessed as time required to induce sub-MIC effect at 0.3 times MIC exposed for 2 hrs by plate counting method; how it was run: as §2
Staphylococcus aureus [10] = experiment: Antimicrobial activity against vancomycin-susceptible-, methicillin-resistant Staphylococcus aureus 1306 assessed as time required to induce sub-MIC effect at 0.3 times MIC exposed for 2 hrs by plate counting method
How it was run: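 Sub-MIC effect: cultures not preexposed to drug were diluted and handled as in the PA-SME procedure in Mueller-Hinton broth with final 0.2, 0.3 or 0.4× MIC, plus a drug-free control. Viable plate counts were taken every 2 h until McFarland 1 turbidity. Duration was derived from growth curves. Two experiments were run, each with a new inoculum.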

Streptococcus agalactiae [11] = experiment: Antimicrobial activity against Streptococcus agalactiae HMC 5 assessed as time required to induce sub-MIC effect at 0.2 times MIC exposed for 2 hrs by plate counting method; how it was run: as §2
Staphylococcus aureus [12] = experiment: Antimicrobial activity against vancomycin-susceptible-, methicillin-resistant Staphylococcus aureus 1307 by microdilution method
Staphylococcus aureus [13] = experiment: Antimicrobial activity against vancomycin-resistant-, methicillin-resistant Staphylococcus aureus 510 by microdilution method
Streptococcus agalactiae [14] = experiment: Antimicrobial activity against Streptococcus agalactiae HMC 5 assessed as time required to induce post antibiotic sub-MIC effect at 0.2 times MIC pre-exposed to Telavancin for 2 hrs by plate counting method; details: in the assay text read “for 1 hr” for “for 2 hrs”; how it was run: as §1
Staphylococcus aureus [15] = experiment: Antimicrobial activity against vancomycin-intermediate-, methicillin-resistant Staphylococcus aureus 1287 assessed as time required to induce sub-MIC effect at 0.4 times MIC […] by plate counting method; how it was run: as §4
Streptococcus pyogenes = experiment: Antimicrobial activity against Streptococcus pyogenes HMC 414 assessed as time required to induce sub-MIC effect at 0.3 times MIC exposed for 2 hrs by plate counting method; how it was run: as §2
Enterococcus faecalis [16] = experiment: Antimicrobial activity against Enterococcus faecalis HMC 571 assessed as time required to induce sub-MIC effect at 0.3 times MIC exposed for 2 hrs by plate counting method; how it was run: as §2
Staphylococcus aureus [17] = experiment: Antimicrobial activity against vancomycin-intermediate-, methicillin-resistant Staphylococcus aureus 770 assessed as time required to induce post antibiotic sub-MIC effect at 0.2 times MIC pre-exposed to Telavancin […] by plate counting method; how it was run: as §3
Staphylococcus aureus [18] = experiment: Antimicrobial activity against vancomycin-intermediate-, methicillin-resistant Staphylococcus aureus 1287 assessed as post-antibiotic effect at 10 times MIC pre-exposed to Telavancin for 1 hr by plate counting method
How it was run: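 Viable plate count method in Mueller-Hinton broth. Direct colony suspension inoculum of about 5 × 10^6 CFU/ml was exposed to 10× MIC for 1 h at 35°C in a shaking water bath, then diluted 1:1,000 to remove drug. Counts were taken before exposure, at 0 h, then every 2 h until McFarland no. 1 turbidity. PAE = T − C, the time to a 1 log10 rise versus an unexposed growth control.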

Enterococcus faecium [19] = experiment: Antimicrobial activity against Enterococcus faecium HMC 588 by microdilution method
Staphylococcus aureus [20] = experiment: Antimicrobial activity against vancomycin-intermediate-, methicillin-resistant Staphylococcus aureus 555 by microdilution method

SMILES: CCCCCCCCCCNCCN[C@@]1(C)C[C@H](O[C@H]2[C@H](Oc3c4cc5cc3Oc3ccc(cc3Cl)[C@@H](O)[C@@H](NC(=O)[C@@H](CC(C)C)NC)C(=O)N[C@@H](CC(N)=O)C(=O)N[C@H]5C(=O)N[C@H]3C(=O)N[C@H](C(=O)N[C@H](C(=O)O)c5cc(O)c(CNCP(=O)(O)O)c(O)c5-c5cc3ccc5O)[C@H](O)c3ccc(c(Cl)c3)O4)O[C@H](CO)[C@@H](O)[C@@H]2O)O[C@@H](C)[C@H]1O [TELAVANCIN]
- PAE (Enterococcus faecalis [1]): > 10.7 h
- PAE (Enterococcus faecium [2]): 1.2 h
- PAE (Enterococcus faecium [3]): 8.8 h
- PAE (Staphylococcus aureus [4]): 6.7 h
- PAE (Staphylococcus aureus [5]): 1.7 h
- PAE (Staphylococcus aureus [6]): 1.5 h
- MIC (Enterococcus faecalis [7]): 0.25 µg/mL (≈ 0.142 µM)
- PAE (Enterococcus faecalis [8]): 2 h
- PAE (Streptococcus agalactiae [9]): 2.1 h
- PAE (Staphylococcus aureus [10]): 5.1 h
- PAE (Streptococcus agalactiae [11]): 0.2 h
- MIC (Staphylococcus aureus [12]): 0.12 µg/mL (≈ 0.0684 µM)
- MIC (Staphylococcus aureus [13]): 0.5 µg/mL (≈ 0.285 µM)
- PAE (Streptococcus agalactiae [14]): 0.8 h
- PAE (Staphylococcus aureus [15]): 0.8 h
- PAE (Streptococcus pyogenes): 0 h
- PAE (Enterococcus faecalis [16]): 2.6 h
- PAE (Staphylococcus aureus [17]): 3.8 h
- PAE (Staphylococcus aureus [18]): 1.2 h
- MIC (Enterococcus faecium [19]): 0.12 µg/mL (≈ 0.0684 µM)
- MIC (Staphylococcus aureus [20]): 0.5 µg/mL (≈ 0.285 µM)
